Among the data in PubChem BioAssay AID871 (The Scripps Research Institute Molecular Screening Center, 2007) are activation (% of control) values, retold here.

The structures appear in SMILES notation. The campaign covered roughly 190,000 compounds. About 1,800 (0.95%) were called active. The sample as a whole holds a higher share of actives than the screen did. Unmarked numbers belong to inactive results.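 Rule for the calls: active = activation above the screen-wide mean of compound activation plus 3 SD (cut at about 130% in these data); inactive = the rest.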

A short description of the assay: enhancers of STAT3 transcriptional signaling – U3A cells, luciferase, luminescence, MLSCN library, primary screen (AID 871).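 Note: 0% = background luminescence of wells with medium and substrate only.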 As to conditions: IL-6 STAT3-luciferase reporter, at 5.6 µM, stronger effect = higher value, 100% = signal with IL-6 EC80 alone. The method in brief: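 Material: STAT3-luciferase reporter U3A cells; Probe or stimulus: IL-6 (33 ng/mL); Incubation: compound pre-incubation 1 h before IL-6, then 6 h stimulation at 37 °C; Technique: luminescence from STAT3-driven luciferase reporter; Evaluation: % activation versus median of IL-6-stimulated wells; Controls: IL-6-only high control.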
As to `Cc1ccc2nsnc2c1NC(=O)c1ccccc1[N+](=O)[O-]`, the activation (% of control) was 99.5%.
To `CCN=c1sc(C(=O)Nc2ccccc2)c(C)n1CC` belongs 84.4%; to `COc1ccccc1N1CCN(C(=O)c2cc(-c3ccc(Cl)c(Cl)c3)on2)CC1`, 91.7%; to `Cc1sc2ncnc(Sc3nc4ccccc4s3)c2c1C`, 135% (active).
As to `Cc1cc(Cl)ccc1NC(=S)NCCCN1CCCC1=O`, the activation (% of control) was 98.6%.
In the case of `COCCn1c(C)cc(C2=NNC(=Nc3ccc(F)cc3)SC2)c1C` it was 133% (active); in that of `O=C(CSc1ncnc2scc(-c3ccccc3)c12)NCc1ccc2c(c1)OCO2`, 103%; in that of `CCCCCCC(=O)Nc1nc(C)c(-c2csc(Nc3cccc(OC)c3)n2)s1`, 99.6%.
On to `NC(=O)CC[C@@H]1NC(=O)[C@H](CO)NC(=O)c2cc([N+](=O)[O-])cc(I)c2NCC[C@@H](C(N)=O)NC1=O`, for which the activation (% of control) was 95.5%.
Consider `CSc1ncnc2sc(C)c(C)c12`, for which the activation (% of control) was 91.1%.
In the case of `CC1CCC2(CC1)NC(=O)N(Cc1nnc(-c3cccs3)o1)C2=O` (stereo not given) it was 96.4%.
To `Cc1ccc(C(=O)N/C(=C\c2ccco2)C(=O)N2CCSCC2)cc1C` belongs 109%; to `CCOC(=O)c1[nH]c2ccc(OC)cc2c1NC(=O)CCN1CCN(Cc2ccccc2)CC1`, 104%; to `Cc1cc(O)c(NC(=O)c2ccc(C)c([N+](=O)[O-])c2)cc1C`, 134% (active).
Take `CCNC(=O)COC(=O)CCNC(=O)c1cccc(C)c1`: the activation (% of control) is 102%.
To `Cc1ccc(-c2cc(C(=O)Nc3nn[nH]n3)c3ccccc3n2)c(C)c1` belongs 140% (active); to `COc1ccc(NC(=O)CC2C(=O)OCC3CCCCN32)cc1Cl` (stereo not given), 102%.
To `O=C(NCC1CCN(Cc2ccccc2Cl)CC1)Nc1cccc(Cl)c1` belongs 102%; to `Cc1cc(OC(=O)c2ccccc2)c([N+](=O)[O-])c(=O)[nH]1`, 106%.
To `Oc1cccc2ccc(/C=C/c3ccc(Br)s3)nc12` belongs 146% (active); to `COc1cccc(-c2nn(C)c3sc(C(=O)N4CCN(c5ccccc5)CC4)cc23)c1`, 103%; to `CCCCn1c(=O)c(C(C)=O)c(O)c2ccccc21`, 106%.
As to `c1ccc(-c2cn3cccnc3n2)cc1`, the activation (% of control) was 91.9%.
To `O=C(NC(Cc1c[nH]c2ccccc12)C(=O)O)/C(=C/c1ccco1)NC(=O)c1ccccc1` (stereo not given) belongs 107%; to `N#Cc1ccc(C(=O)Nc2cccc3cccnc23)c(F)c1`, 87.4%.
In the case of `N#CCSc1nn(-c2ccc(F)cc2)c(=S)s1` it was 103%; in that of `COc1ccc(C2c3[nH]c4ccccc4c3CCN2CCCn2cccn2)cc1C` (stereo not given), 148% (active).
In the case of `CCC(CC)NC(=O)CSc1nnc(-c2c[nH]c3ccccc23)o1` it was 90.9%.
`CC(=O)OCc1cc2cc(C)ccc2[nH]c1=O`: the activation (% of control) is 103%.
For the compound `CC(C)(C)C(=O)N(Cc1ccccc1)c1ccccn1`, the activation (% of control) was 106%.
In the case of `Cc1nnc(SCc2cccc(Cl)c2)n(N)c1=O` it was 88.9%; in that of `Cc1ccc(OCc2nnc(SC3CCc4ccccc4C3=O)n2C)cc1` (stereo not given), 144% (active).
With `NC(=O)c1ccc(NC(=O)COC(=O)C(Cc2ccccc2)NC(=O)c2ccccc2)cc1` (stereo not given), the activation (% of control) is 92.8%.
Take `Cc1ccccc1OCCOc1ccc([N+](=O)[O-])cc1/C=N/n1cnnc1`: the activation (% of control) was 111%.
As for `CCOC(=O)C1(Cc2cccc(OC)c2)CCN(Cc2csc(C(C)=O)c2)CC1`, the activation (% of control) is 92.5%.
In the case of `COCCCNC(=O)C1CCC(CNS(=O)(=O)c2ccc(OC)cc2)CC1` (stereo not given) it was 99.2%; in that of `COc1ccc(CCNC(=O)COC(=O)Cc2cc(OC)c(OC)c(OC)c2)cc1`, 111%.
In the case of `CN1CCN(c2ccc([N+](=O)[O-])c(Sc3nc4ccccc4[nH]3)c2)CC1` it was 137% (active); in that of `Cc1cc(C)c(C#N)c(SCC(=O)Nc2ccccc2)n1`, 85.2%; in that of `Cc1cc2oc(C(=O)Nc3c(C)n(C)n(-c4ccccc4)c3=O)c(C)c2cc1Cl`, 96.5%.
To `Cc1ccc2c(c1)c1ncnc(N3CCc4ccccc4C3)c1n2C` belongs 133% (active); to `O=C(NCC1CCCO1)/C(=C/c1ccc(Cl)cc1)NC(=O)c1ccccc1` (stereo not given), 88.2%; to `O=C(O)CCCCc1nc2ccccc2s1`, 94.9%.
Turning to `O=C(C1=C(O)C(=O)N(Cc2ccccc2)C1c1cccnc1)c1ccco1` (stereo not given), the activation (% of control) is 100%.
To `COc1ccc(C(=O)ON=C2c3ccccc3-c3ccccc32)cc1OC` belongs 107%.
In the case of `COCC(=O)Nc1cc(C(=O)OC)cc(C(=O)OC)c1` it was 97.7%; in that of `C=CCOc1ccc(/C=N/NC(=O)C(C)Sc2ccccn2)cc1OCC` (stereo not given), 106%.
To `Cn1cc(CN2CCCC(CO)C2)c(-c2ccc(Oc3ccccc3)cc2)n1` (stereo not given) belongs 108%; to `Cc1c(CCO)c(=O)[nH]n1C(=O)c1c(F)cccc1F`, 134% (active).
Turning to `Cc1ccc(S(=O)(=O)C(C#N)c2nc3ccccc3nc2N2CCCC2)cc1C` (stereo not given), the activation (% of control) was 92.7%.
`O=C(COC(=O)c1ccncc1)c1ccccc1`: the activation (% of control) was 97.1%.
In the case of `CSc1ccccc1C(=O)NCc1ccccc1` it was 108%; in that of `CCn1c(SCC(=O)N/N=C/C=C/c2ccccc2[N+](=O)[O-])nnc1-c1ccccc1`, 138% (active); in that of `CCOC(=O)C1CCN(c2ncnc3c2c(-c2ccccc2)cn3-c2ccc(C)cc2)CC1`, 102%.
Turning to `Cc1cc(C2=NNC(=Nc3ccc(S(=O)(=O)N4CCOCC4)cc3)SC2)c(C)n1CC1CCCO1` (stereo not given), the activation (% of control) was 102%.
Turning to `Cc1ccc(S(=O)(=O)Nc2nc3ccccc3nc2N2CCc3ccccc3C2)cc1`, the activation (% of control) is 147% (active).
In the case of `COc1cc(NC(=S)NCc2ccco2)c(OC)cc1Cl` it was 95.6%; in that of `Cc1cc(=O)n2[nH]c(-c3sccc3-n3c(C)ccc3C)cc2n1`, 118%; in that of `COc1ccc(OC(C)C(=O)NCCc2nc3ccccc3[nH]2)cc1` (stereo not given), 98.1%.
In the case of `O=C(/C=C/c1ccccc1[N+](=O)[O-])NCC1CCCO1` (stereo not given) it was 97.5%.
